Among the data in ChEMBL document CHEMBL1157207, “Synthesis of 3,5-bis(2-indolyl)pyridine and 3-[(2-indolyl)-5-phenyl]pyridine derivatives as CDK inhibitors and cytotoxic agents” (Bioorg Med Chem, 2008) are IC50 values, retold here.

For one assay, the system named is CCRF-CEM. As to the kind of experiment: Cytotoxicity against human CEM cells. The class given is functional, cell-based. In a few lines:
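CEM human leukaemia cells kept in RPMI 1640 with 10% FBS, 2 mM glutamine, penicillin/streptomycin, 37 °C, 5% CO2. Exponentially growing cells seeded at 2×10^4 per well with various drug concentrations, 72 h at 37 °C; tetrazolium dye (CellTiter 96 AQueous One) then added for 2 h, absorbance read at 492 nm. IC50 averaged from two experiments.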

The nature of assay [1]: Inhibition of pig brain GSK3alpha/beta. The arrangement: species or system Sus scrofa. In a few lines: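 GSK-3α/β purified from porcine brain, diluted 1/100 in 1 mg/ml BSA, 10 mM DTT. Assayed in buffer A (pH 7.5, with heparin) with GS-1 peptide (5 µl of 40 µM) as substrate and 15 µM [γ-33P]ATP, 30 µl final, 30 min at 30 °C. Detection by P81 phosphocellulose paper binding, phosphoric acid washes, scintillation counting. IC50 averaged from two experiments; DMSO controls.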

Assay [2] is described as follows: Inhibition of starfish CDK1/cyclin B. The arrangement: species or system Marthasterias glacialis. A digest of the protocol:
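CDK1/cyclin B taken from M-phase starfish (Marthasterias glacialis) oocytes and affinity-purified on p9CKShs1-sepharose beads, eluted with free p9CKShs1. Assayed in buffer C with 1 mg/ml histone H1 and 15 µM [γ-33P]ATP, 30 µl final, 10 min at 30 °C. Detection by P81 phosphocellulose paper binding and scintillation counting. IC50 averaged from two experiments.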

Assay [3] can be described thus: Inhibition of recombinant CDK5/p25 expressed in Escherichia coli. In a few lines:
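Recombinant CDK5 and p25 expressed in E. coli as GST fusions, purified on glutathione-agarose and mixed in equal amounts. Assayed in buffer C with 1 mg/ml histone H1 and 15 µM [γ-33P]ATP, 30 µl final, 10 min at 30 °C. Detection by P81 phosphocellulose paper binding and scintillation counting. IC50 averaged from two experiments.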

Some results are limits rather than exact numbers.

Regarding `CN(C)CCCOc1ccc(-c2cncc(-c3cc4ccccc4[nH]3)c2)cc1`, the IC50 (usually the point on the concentration scale where inhibition reaches its midpoint) came out at 5.4 µM in the assay with CCRF-CEM, 31 µM in assay [1], 0.9 µM in assay [2] and 1 µM in assay [3].
As for `CN(C)CCCOc1ccc(-c2cncc(-c3cc4cc(O)ccc4n3CCCN(C)C)c2)cc1`, the figures for the IC50 (in the assay with CCRF-CEM; in assay [1]; in assay [2]) were 12.7 µM, greater than 10 µM and greater than 10 µM, respectively.
In the case of `CN(C)CCCn1c(-c2cncc(-c3cc4cc(O)ccc4[nH]3)c2)cc2cc(O)ccc21`, the IC50 in the assay on CCRF-CEM is 14.2 µM; in assay [1], greater than 10 µM; in assay [2] it was greater than 10 µM.
On to `CN(C)CCOc1ccc(-c2cncc(-c3cc4ccccc4n3CCN(C)C)c2)cc1`, for which the IC50 is 7.97 µM with CCRF-CEM, greater than 10 µM in assay [1] and greater than 10 µM in assay [2].
Regarding `CN(C)CCOc1ccc(-c2cncc(-c3cc4cc(O)ccc4[nH]3)c2)cc1`, the half-inhibitory concentration (IC50) in the assay with CCRF-CEM was found to be 12.3 µM; in assay [1], 4.6 µM; in assay [2], 3.6 µM; in assay [3], 6.7 µM.
Take `Oc1ccc2[nH]c(-c3cncc(-c4cc5cc(O)ccc5[nH]4)c3)cc2c1`: the half-inhibitory concentration (IC50) in the assay on CCRF-CEM came out at 7.99 µM; in assay [1], 30 µM; in assay [2] it was 0.54 µM; in assay [3], 1.2 µM.
`CN(C)CCn1c(-c2cncc(-c3cc4cc(O)ccc4[nH]3)c2)cc2cc(O)ccc21`: the IC50 was 5.76 µM in the assay on CCRF-CEM, greater than 10 µM in assay [1] and greater than 10 µM in assay [2].
With `CN(C)CCCOc1ccc(-c2cncc(-c3cc4cc(O)ccc4[nH]3)c2)cc1`, the IC50 with CCRF-CEM was 5.35 µM; in assay [1], 3.8 µM; in assay [2], 1.9 µM; in assay [3], 5 µM.
For the compound `Oc1ccc(-c2cncc(-c3cc4ccccc4[nH]3)c2)cc1`, the IC50 was 4.67 µM with CCRF-CEM, greater than 100 µM in assay [1], 0.7 µM in assay [2] and 0.9 µM in assay [3].
As for `CN(C)CCCOc1ccc(-c2cncc(-c3cc4ccccc4n3CCCN(C)C)c2)cc1`, the IC50 with CCRF-CEM is 4.19 µM; in assay [1], greater than 10 µM; in assay [2], greater than 10 µM.
Regarding `CN(C)CCn1c(-c2cncc(-c3cc4cc(O)ccc4n3CCN(C)C)c2)cc2cc(O)ccc21`, the IC50 is 14.8 µM in the assay with CCRF-CEM, greater than 10 µM in assay [1] and greater than 10 µM in assay [2].
Consider `CN(C)CCOc1ccc(-c2cncc(-c3cc4ccccc4[nH]3)c2)cc1`, for which the IC50 in the assay with CCRF-CEM was determined as 9.02 µM; in assay [1] it was 4.8 µM; in assay [2], 2.5 µM; in assay [3] it was 3.1 µM.
`CN(C)CCOc1ccc(-c2cncc(-c3cc4cc(O)ccc4n3CCN(C)C)c2)cc1`: the values for the half-maximal inhibitory concentration (IC50) (in the assay with CCRF-CEM; in assay [1]; in assay [2]) were 31.9 µM, greater than 10 µM and greater than 10 µM, respectively.
Regarding `CN(C)CCCn1c(-c2cncc(-c3cc4cc(O)ccc4n3CCCN(C)C)c2)cc2cc(O)ccc21`, the IC50 in the assay with CCRF-CEM is 11.1 µM; in assay [1], greater than 10 µM; in assay [2], greater than 10 µM.
On to `Oc1ccc(-c2cncc(-c3cc4cc(O)ccc4[nH]3)c2)cc1`, for which the IC50 with CCRF-CEM was determined as 14.5 µM; in assay [1], 40 µM; in assay [2] it was 0.31 µM; in assay [3] it was 1.5 µM.
